This passage reports Kd results from the RNAGym collection of RNA variant scans (doi:10.1038/nmeth.2970).

B1: NELF-E aptamer (parent)
chain: CCCAACGACUGCCGAGCGAGAUUACGCUUGAGCGCCCCACUGAGGAUGCCCACGGGCGAUUGGGGCACGG

The series covers variants of B1. Description: HiTS-RAP. The following applies: with NELF-E (Drosophila). The method, boiled down:
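Aptamer DNA templates carrying a T7 promoter and ter site were sequenced on an Illumina GAIIx flowcell, then transcribed in situ by T7 RNA polymerase and halted by GST-Tus (30 minutes, 37°C). Clusters were imaged after 30-minute room-temperature equilibration with NELF-E-mOrange at 0.064 to 1000 nM in HEPES binding buffer, and only the first binding curve was used. Intensities were normalised to sequencing intensity and averaged per sequence. Kd came from weighted Hill fits, keeping fits with variance below 1,000,000.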
As a reminder, the Kd is a measure of binding affinity in units of concentration. On to CCCAACGAGUGCCGAGCGAGAUUACGCUUGAGCACCCCACUGAGGAUGCCCACGGGCGAUUGGGGCACGG [C9G G34A], for which the dissociation constant (Kd) is 9.14 nM.

Consider CCCAACGAUUGCGGAGCGAGAUUACGCUUGAGCGCCCCACUGAGGAUGCCCACGGGCGAUUGGGGCACGG [C9U C13G], for which the Kd came to 5.59 nM.

In the case of CCCAACGAUUGCUGAGCGAGAUUACGCUUGAGCGCCCCACUGAGGAUGCCCACGGGCGAUUGGGGCACGG [C9U C13U], the Kd worked out at 5.14 nM. The value for CCCAACGAUUGCCGAGCGAGAUUACGCUUGAGCGCCCCACUGAGGAUGCCCACGGGCGAUUGGGGCACGG [C9U] was 5.19 nM. The value for CCCAACGAGUGCCGAGCGAGAUUACGCUUGAGCGCCCCACUGAGGAUGCCCACGGGCGAGUGGGGCACGG [C9G U60G] was 6.72 nM; that for CCCAACGAGUGCCGAGCGAGAUUACGCUUGAGCGCCCCACUGAGGAUGCCCACGGGCGACUGGGGCACGG [C9G U60C] was 11.4 nM; that for CCCAACGAGUGCCGAGCGAGAUUACGCUUGAGCGCCCCACUGAGGAUGCCCACGGGCGAUUGGGUCACGG [C9G G65U] was 7.11 nM. Take CCCAACGAGUGCCGAGCGAGAUUACGCUUGAGCGCCCCACUGAGGAUGCCCACGGGCGAUUGGGACACGG [C9G G65A]: the Kd came to 4.83 nM.

CCCAACGAGUGCCGAGCGAGAUUACGCUUGAGCGCCCCACUGAGGAUGCCCACGGGCGAUUGGGCCACGG [C9G G65C]: the Kd came to 16.4 nM.

CCCAACGAGUUCCGAGCGAGAUUACGCUUGAGCGCCCCACUGAGGAUGCCCACGGGCGAUUGGGGCACGG [C9G G11U]: the Kd amounted to 6 nM.

On to CCCAACGAGUACCGAGCGAGAUUACGCUUGAGCGCCCCACUGAGGAUGCCCACGGGCGAUUGGGGCACGG [C9G G11A], for which the Kd was determined as 6.35 nM. With CCCAACGAGUGCCGAGCGAGAUUACGCAUGAGCGCCCCACUGAGGAUGCCCACGGGCGAUUGGGGCACGG [C9G U28A], the dissociation constant Kd stood at 5.64 nM. Take CCCAACGAGUGCCGAGCGAGAUUACGCGUGAGCGCCCCACUGAGGAUGCCCACGGGCGAUUGGGGCACGG [C9G U28G]: the equilibrium dissociation constant (Kd) is 6.8 nM. The value for CCCAACGAGUGCCGAGCGAGAUUACGCCUGAGCGCCCCACUGAGGAUGCCCACGGGCGAUUGGGGCACGG [C9G U28C] was 9.43 nM; that for CCCAACGAGUGCCGAGCGAGAUUACGCUUUAGCGCCCCACUGAGGAUGCCCACGGGCGAUUGGGGCACGG [C9G G30U] was 6.64 nM; that for CCCAACGAGUGCCGAGCGAGAUUACGCUUAAGCGCCCCACUGAGGAUGCCCACGGGCGAUUGGGGCACGG [C9G G30A] was 4.33 nM. With CCCAACGAGUGCCGAGCGAGAUUACGCUUGAGCGCCCCACUGAGGAUGCCCAUGGGCGAUUGGGGCACGG [C9G C53U], the Kd was 4.66 nM. Under CCCAACGAGUGCCGAGCGAGAUUACUCUUGAGCGCCCCACUGAGGAUGCCCACGGGCGAUUGGGGCACGG [C9G G26U] stands 8.09 nM; under CCCAACGAGUGCCGAGCGAGAUUACACUUGAGCGCCCCACUGAGGAUGCCCACGGGCGAUUGGGGCACGG [C9G G26A], 5.39 nM; under CCCAACGAGUGCCGAGCGAGAUUACGCUUGAGCGCCCCACUAAGGAUGCCCACGGGCGAUUGGGGCACGG [C9G G42A], 56.8 nM. The value for CCCAACGAGUGCCGAGCGAGAUUACGCUUGAGCGCCCCACUUAGGAUGCCCACGGGCGAUUGGGGCACGG [C9G G42U] was 7.6 nM; that for CCCAACGAGUGCCGAGCGAGAUUACGCUUGAGCGCCCCACUGAGAAUGCCCACGGGCGAUUGGGGCACGG [C9G G45A] was 35.6 nM. Under CCCAACGAGUGCCGAGCGAGAUUACGCUUGAGCGCCCCACUGAGUAUGCCCACGGGCGAUUGGGGCACGG [C9G G45U] stands 5.69 nM; under CCCAACGAGUGCCGAGCGAGAUUACGCUUGAGCGCCCCACUGAGGAUGCCCACGGGCGAUUGAGGCACGG [C9G G63A], 15.9 nM; under CCCAACGAGUGCCGAGCGAGAUUACGCUUGAGCGCCCCACUGAGGAUGCCCACGGGCGAUUGUGGCACGG [C9G G63U], 10.3 nM. Regarding CCCAACGAGUGCCGAGCGAGAUUACGCUUGAACGCCCCACUGAGGAUGCCCACGGGCGAUUGGGGCACGG [C9G G32A], the Kd was found to be 4.88 nM. Under CCCAACGAGUGCCGAGCGAGAUUACGCUUGAGCGCCCCACUGAGGAAGCCCACGGGCGAUUGGGGCACGG [C9G U47A] stands 11.9 nM; under CCCAACGAGUGCCGAGCGAGAUUACGCUUGAGCGCCCCACUGAGGAGGCCCACGGGCGAUUGGGGCACGG [C9G U47G], 5.29 nM; under CCCAACGAGUGCCGAGCGAGAUUACGCUUGAGCGCCCCACUGAGGAUGCCCACGGGCGAUUAGGGCACGG [C9G G62A], 26.9 nM. On to CCCAACGAGUGCCGAGCGAGAUUACGCUUGAGCGCCCCACUGAGGAUGCCCACGGGCGAUUUGGGCACGG [C9G G62U], for which the Kd came out at 10 nM. The value for CCCAACGAGUGCCGAGCGAGAUUACGCUCGAGCGCCCCACUGAGGAUGCCCACGGGCGAUUGGGGCACGG [C9G U29C] was 6.28 nM.

On to CCCAACGAGUGCCGAGCGAGAUUACGCUGGAGCGCCCCACUGAGGAUGCCCACGGGCGAUUGGGGCACGG [C9G U29G], for which the Kd came out at 5.58 nM.

As to CCCAACGAGUGCCGAGCGAGAUUACGCUAGAGCGCCCCACUGAGGAUGCCCACGGGCGAUUGGGGCACGG [C9G U29A], the Kd is 6.02 nM. As to CCCAACGAGUGCCGAGCGAGAUUACGCUUGAGCGCCCCACUGAGGAUGCCCACGGACGAUUGGGGCACGG [C9G G56A], the Kd came out at 7.64 nM.

Turning to CCCAACGAGUGCCGAGCGAGAUUACGCUUGAGCGCCCCACUGAGGAUGCCCACGGUCGAUUGGGGCACGG [C9G G56U], the Kd turned out to be 6.71 nM. Under CCCAACGAGUGCCGAGCGAGAUUACGCUUGAGCGCCCCACUGAGGAUACCCACGGGCGAUUGGGGCACGG [C9G G48A] stands 8.11 nM; under CCCAACGAGUGCCGAGCGAGAUUACGCUUGAGCGCCCCACGGAGGAUGCCCACGGGCGAUUGGGGCACGG [C9G U41G], 6.14 nM.

Take CCCAACGAGUGCCGAGCGAGAUUACGCUUGAGCGCCCCACAGAGGAUGCCCACGGGCGAUUGGGGCACGG [C9G U41A]: the dissociation constant Kd was determined as 79.4 nM.
